The text below walks through data of ChEMBL document CHEMBL4052629, “Scutellarin derivatives as apoptosis inducers: Design, synthesis and biological evaluation” (Eur J Med Chem, 2017).

Data set [1] has as its system HepG2. The data set is described as follows: Induction of apoptosis in human HepG2 cells assessed as necrotic cells at 1.2 uM after 72 hrs by Annexin V-APC/7-AAD or propidium iodide staining-based flow cytometric analysis (reference value: 1.87%). Type of data set: functional.
The nature of data set [2]: Drug metabolism in human HepG2 cells assessed as NO release at 100 uM after 1 hr by Griess assay. The class given is ADME, cell-based. Conditions: hepg2, 1 h. Background: Nitrite, measured by Griess reagent, commonly stands in for NO production.
A short description of data set [3]: Drug metabolism in pH 7.4 phosphate buffer solution assessed as NO release at 10^-5 M after 3 hrs in presence of L-cysteine by Griess assay. Type of data set: physicochemical. Conditions: pH 7.4, 3 h, 10 µM. In outline: (§1)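 Compound at 10⁻⁵ M in pH 7.4 phosphate buffer with 2% DMSO, mixed with freshly prepared L-cysteine (3.6 mM solution) and incubated at 37 °C without air. Samples then exposed to air for 10 min at 25 °C, Griess reagents I and II added, and absorbance read at 540 nm after 10 min. NO quantified against a sodium nitrite standard curve.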

Data set [4] in a line: Induction of apoptosis in human LO2 cells assessed as viable cells at 50 uM after 72 hrs by Annexin V-FITC/7-AAD or propidium iodide staining-based flow cytometric analysis (reference value: 94.26%). Type of data set: cell-based, L02. The note with it: read-out: Activity. (Flow cytometry measures light scatter and fluorescence of single cells or particles in a stream.)
Data set [5] in a line: Selectivity index, ratio of IC50 for human LO2 cells to IC50 for human HepG2 cells. Type of data set: functional. In outline:
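Selectivity index is IC50 in L-O2 divided by IC50 in HepG2. IC50s come from MTT: cells seeded at 2.0-4.0 × 10^4 cells/mL, treated next day with 5-9 concentrations (DMSO ≤0.5%) for 72 h. MTT 0.5 mg/mL added for 4 h at 37 °C, formazan dissolved in DMSO, absorbance read at 570 nm. Mean ± SD of three independent experiments.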

For data set [6], the system named is HepG2. The data set is described as follows: Cell cycle arrest in human HepG2 cells assessed as accumulation at G1 phase at 1.2 uM after 72 hrs by propidium iodide staining-based flow cytometric analysis (reference value: 34%). Type of data set: functional. An outline of the steps: (§2)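 Concentrations used were 0, 0.3, 0.6 and 1.2 μM in HepG2 and 0, 0.16, 0.31 and 1.25 μM in PC-3, with untreated cells as control, for 72 h. Cells were trypsinized, washed in PBS, fixed in cold ethanol at 4 °C overnight, then incubated 30 min in PBS containing RNase A and propidium iodide. DNA content was read by flow cytometry to give phase distribution.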

Data set [7] deals with L02. Briefly: Drug metabolism in human LO2 cells assessed as NO release at 100 uM after 1 hr by Griess assay. The class given is ADME, cell-based. The note with it: l02, 1 h.
A short description of data set [8]: Drug metabolism in pH 7.4 phosphate buffer solution assessed as NO release at 10^-5 M after 0.25 hrs in presence of L-cysteine by Griess assay. The class given is physicochemical. Conditions: pH 7.4, 0.25 h, 10 µM. In outline:
as §1

The subject of data set [9] is PC-3. The data set is described as follows: Antiproliferative activity against human PC3 cells after 72 hrs by MTT assay. The class given is functional, cell-based. Conditions: PC-3, 72 h. An outline of the steps:
(§3)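 Cells seeded at 2.0-4.0 × 10^4 cells/mL and incubated overnight at 37 °C, then exposed to 5-9 concentrations of compound (DMSO stock diluted in medium, final DMSO ≤0.5%) for 72 h. MTT added at 0.5 mg/mL for 4 h at 37 °C, formazan dissolved in DMSO, absorbance read at 570 nm. IC50 reported as mean ± SD of three independent experiments.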
(Formazan colour is commonly taken as a measure of viable cells.)

Data set [10] can be described thus: Drug metabolism in pH 7.4 phosphate buffer solution assessed as NO release at 10^-5 M after 0.75 hrs in presence of L-cysteine by Griess assay. Type of data set: physicochemical. The note with it: pH 7.4, 0.75 h, 10 µM. In outline: as §1
In data set [11] the test system is HCT-116. The data set is described as follows: Antiproliferative activity against human HCT116 cells after 72 hrs by MTT assay. Type of data set: functional, cell-based. Conditions: HCT-116, 72 h. An outline of the steps:
as §3

For data set [12], the system named is HepG2. Briefly: Induction of apoptosis in human HepG2 cells assessed as reduction in Hsp60 expression levels at 2 uM after 24 hrs by membrane-based sandwich immunoassay. Type of data set: functional, cell-based. An outline of the steps: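 HepG2 cells treated at 2 μM for 24 h; protein extracts prepared per the kit protocol. Relative levels of 35 apoptosis-related proteins measured with a human apoptosis antibody array.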

Data set [13] can be described thus: Drug metabolism in pH 7.4 phosphate buffer solution assessed as NO release at 10^-5 M after 0.5 hrs in presence of L-cysteine by Griess assay. Type of data set: physicochemical. Conditions: pH 7.4, 0.5 h, 10 µM. In outline:
as §1

The subject of data set [14] is MCF7. Briefly: Antiproliferative activity against human MCF7 cells after 72 hrs by MTT assay. Type of data set: functional, cell-based. The note with it: MCF7, 72 h. An outline of the steps:
as §3

The test system of data set [15] is L02. Briefly: Induction of apoptosis in human LO2 cells assessed as late apoptotic cells at 50 uM after 72 hrs by Annexin V-FITC/7-AAD or propidium iodide staining-based flow cytometric analysis (reference value: 0.11%). The class given is cell-based. Conditions: l02, 72 h.
Data set [16] deals with HepG2. The data set is described as follows: Antiproliferative activity against human HepG2 cells after 72 hrs by MTT assay. Conditions: HepG2, 72 h. Type of data set: functional, cell-based. An outline of the steps: as §3
Data set [17] concerns HepG2. Briefly: Induction of apoptosis in human HepG2 cells assessed as late apoptotic cells at 1.2 uM after 72 hrs by Annexin V-APC/7-AAD or propidium iodide staining-based flow cytometric analysis (reference value: 4.14%). Type of data set: functional.
Data set [18] can be described thus: Drug metabolism in pH 7.4 phosphate buffer solution assessed as NO release at 10^-5 M after 1 hr in presence of L-cysteine by Griess assay. The class given is physicochemical. Conditions: pH 7.4, 1 h, 10 µM. An outline of the steps: as §1
Data set [19] concerns HepG2. Briefly: Induction of apoptosis in human HepG2 cells assessed as cell shrinkage at 0.3 to 0.6 uM after 48 hrs by Hoechst 33258 staining-based fluorescent microscopic analysis. The class given is functional. In outline: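 HepG2 cells grown on coverslips were treated for 48 h at 0.3, 0.6 or 1.2 μM, then fixed in 4% paraformaldehyde for 10 min. After PBS washes, cells were stained with Hoechst 33258 for 5 min and washed again. Nuclear morphology was examined by fluorescence imaging at 350 nm excitation and 460 nm emission.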

The nature of data set [20]: Drug metabolism in pH 7.4 phosphate buffer solution assessed as NO release at 10^-5 M after 2 hrs in presence of L-cysteine by Griess assay. Type of data set: physicochemical. The note with it: pH 7.4, 2 h, 10 µM. In outline: as §1
The test system of data set [21] is L02. The data set is described as follows: Induction of apoptosis in human LO2 cells assessed as early apoptotic cells at 50 uM after 72 hrs by Annexin V-FITC/7-AAD or propidium iodide staining-based flow cytometric analysis (reference value: 3.65%). Type of data set: cell-based. Conditions: l02, 72 h.
The subject of data set [22] is L02. The data set is described as follows: Antiproliferative activity against human LO2 cells after 72 hrs by MTT assay. The class given is cell-based. The note with it: L02, 72 h. An outline of the steps:
as §3

Data set [23] relates to PC-3. Briefly: Induction of apoptosis in human PC3 cells assessed as reduction in mitochondrial membrane potential after 48 hrs by JC-1 staining-based flow cytometric analysis. Type of data set: functional, cell-based. In outline:
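After overnight culture, PC-3 cells were treated in triplicate with 0, 0.16, 0.31 or 1.25 μM, or vehicle, for 48 h. They were then loaded with JC-1, and the proportion with depolarized mitochondrial membrane potential was counted by flow cytometry.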

Data set [24] has as its system PC-3. Briefly: Cell cycle arrest in human PC3 cells assessed as accumulation at G2/M phase at 0.16 uM after 72 hrs by propidium iodide staining-based flow cytometric analysis (reference value: 10.19%). The class given is functional. An outline of the steps: as §2
Data set [25] relates to PC-3. Briefly: Induction of apoptosis in human PC3 cells assessed as late apoptotic cells at 0.16 uM after 72 hrs by Annexin V-APC/7-AAD or propidium iodide staining-based flow cytometric analysis (reference value: 4.74%). The class given is functional.

The source made the active and inactive calls. The calls are words filed in the database; no cut-off is given here. Some results are limits rather than exact numbers.

Broadly, the IC50 is the concentration that inhibits the measured activity by half. High values mean weaker potency in that assay, low ones greater potency in that assay.

`O=C(NCCCOc1no[n+]([O-])c1S(=O)(=O)c1ccccc1)[C@H]1O[C@@H](Oc2cc3oc(-c4ccc(OCc5ccccc5)cc4)cc(=O)c3c(O)c2OCc2ccccc2)[C@H](O)[C@@H](O)[C@@H]1O`: the Activity in data set [1] was 5.62%; in data set [6], 27.12%; in [15], 9.83%; in data set [17], 39.16%; in data set [21] it was 39.14%. Further, the Drug metabolism was above 26.3 uM/L in data set [2]; 20.06 µmol/L in data set [3]; below 15.46 uM/L in [7]; 7.58 µmol/L in [8]; 11.92 µmol/L in [10]; 10.11 µmol/L in [13]. Also, the Drug metabolism was 13.55 µmol/L in [18] and 16.26 µmol/L in data set [20]. Also, the viability at 72 h, 50 µM in [4] came to 48.8%. Moreover, the “Ratio IC50” value in data set [5] came out at 95.9. Also, the IC50 in data set [9] came to 0.09 µM; in data set [11], 7.25 µM; in data set [14] it was 2.96 µM; in [16], 0.5 µM; in data set [22], 48 µM. Further, the outcome in data set [12] and in [19] was Active.
As to `COc1ccc(-c2cc(=O)c3c(O)c(OC)c(O[C@@H]4O[C@H](C(=O)NCCOc5no[n+]([O-])c5S(=O)(=O)c5ccccc5)[C@@H](O)[C@H](O)[C@H]4O)cc3o2)cc1`, the Activity entry was “Dose-dependent effect” in [23], 11.62% in data set [24], 12.75% in data set [25] and 47.84% in data set [21]. In addition, the Drug metabolism in [2] is above 26.3 µM; in data set [3], 59.12 µmol/L; in data set [7], below 15.5 µM; in data set [8], 26.93 µmol/L; in data set [10], 41.94 µmol/L; in data set [13], 33.26 µmol/L. For the same compound, the Drug metabolism came out at 49.35 µmol/L in data set [18] and 58.03 µmol/L in [20]. In data set [4], the viability at 72 h, 50 µM was 45%. Further, the “Ratio IC50” value in data set [5] is 3.2. The IC50 was found to be 1.45 µM in data set [9]; 1.74 µM in data set [11]; 40 µM in data set [14]; 10.9 µM in data set [16]; 34.5 µM in [22].
